# Assay results from ChEMBL document CHEMBL1145131, “Structure-based design, synthesis, and biological evaluation of irreversible human rhinovirus 3C protease inhibitors. 8. Pharmacological optimization of orally bioavailable 2-pyridone-containing peptidomimetics” (J Med Chem, 2003).
# What was measured:
# [1] = Half-life upon exposure to human plasma; assay type: ADME, organism-based
# In short: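 Pooled heparinized human plasma (10 donors) or 100 mM potassium phosphate pH 7.4 buffer (n = 3 each), spiked to final 25 μM compound from acetonitrile stock. Incubated at 37 °C for 1–3 h with regular sampling. Protein precipitated with acetonitrile, then LC quantification against a 0.05–40 μg/mL standard curve. Half-life by linear regression of mean concentration-time data.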
# [2] = Compound was tested for plasma concentration in dogs 7 hours after oral administration (30 mg/kg) in experiment 1; assay type: ADME, organism-based, Canis lupus familiaris; settings: dog
# In short: (§1)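 Male beagle dogs (BW ~9.3 kg, n = 3), single oral dose of 30 mg/kg. Vehicle was 80:20 propylene glycol:sterile water (15.0 mg/mL) or, in some studies, a 0.5% carboxymethyl cellulose suspension. Blood sampled up to 24 h. Plasma level at 7 h determined by LCMS. Noncompartmental analysis of individual concentration-time profiles.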
# Enterovirus [3] = assay: In vitro anti-rhinoviral activity against human rhinovirus serotypes 2,3,9,14,16,25 and 39; assay type: functional, organism-based
# [4] = Compound was tested in vitro for loss of compound after 4 hours exposure to hepatocytes of monkey at 25 uM concentration; assay type: ADME, cell-based, Hepatocyte; settings: simiiformes, read-out: Metabolism
# [5] = Compound was tested for plasma concentration in dogs 7 hours after oral administration (30 mg/kg) in experiment 2; assay type: ADME, organism-based, Canis lupus familiaris; settings: dog; in short: as §1
# [6] = Compound was tested in vitro for loss of compound after 30 min exposure to liver microsomes of dog at 25 uM concentration; assay type: ADME, organism-based, Canis lupus familiaris; settings: read-out: Metabolism
# In short: (§2)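 Pooled liver microsomes (dog, monkey or human; 1 mg/mL, 6–8 livers) with 2 mM NADPH in 100 mM potassium phosphate, pH 7.4, preincubated 1 min at 37 °C. Started with 25 μM compound, run 30 min, quenched with acetonitrile. Time-zero controls quenched before compound addition. Remaining compound by reversed-phase HPLC at 215 nm. Reported as % metabolized.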
# [7] = Compound was tested in vitro for loss of compound after 4 hours exposure to hepatocytes of dog at 25 uM concentration; assay type: ADME, organism-based, Canis lupus familiaris, Hepatocyte; settings: read-out: Metabolism
# [8] = Compound was tested for plasma concentration in CM-monkeys 7 hours after oral administration (50 mg/kg); assay type: ADME, organism-based, Macaca fascicularis; settings: cynomolgus monkey
# In short: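 Male CM-monkeys (BW ~3.9 kg, n = 3), single oral dose of 50 mg/kg in 80:20 propylene glycol:sterile water at 15.0 mg/mL. Blood sampled periodically up to 24 h post-dose. Plasma concentration at 7 h measured by LCMS. Parameters from noncompartmental analysis of individual concentration-time data.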
# [9] = Thermodynamic aqueous solubility was determined; assay type: physicochemical; settings: buffer
# In short: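 1–2 mg compound stirred in 1 mL of pH 7.0, 50 mM phosphate buffer at room temperature for 4 h. Filtered through a 0.45 μm filter. Filtrate concentration determined by HPLC against a standard of known concentration.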
# Caco-2 = settings: Homo sapiens
# Canis familiaris = organism: Canis familiaris; assay: Compound was tested for plasma protein binding of dog; assay type: ADME, organism-based, Canis lupus familiaris
# In short: (§3)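 Ultrafiltration binding. Compound added from 1 mM and 0.1 mM stocks into heparinized dog or human plasma or pH 7.4 phosphate buffer, giving final 1 and 10 μM. Incubated 1 h at 37 °C, then centrifugal ultrafiltration. Filtrate and whole plasma quantified by LCMS with internal standard. % free = filtrate/whole plasma × 100. Three replicates per species per concentration.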
# [10] = Compound was tested for human plasma protein binding; assay type: ADME, cell-free; in short: as §3
# [11] = Compound was tested in vitro for loss of compound after 4 hours exposure to hepatocytes of human at 25 uM concentration; assay type: ADME, organism-based, Hepatocyte; settings: read-out: Metabolism
# [12] = Compound was tested in vitro for loss of compound after 30 min exposure to liver microsomes of human at 25 uM concentration; assay type: ADME, organism-based; settings: read-out: Metabolism; in short: as §2
# [13] = target: T1, Human rhinovirus A protease (Human rhinovirus sp.) (UniProt Q4U254);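 note: inhibition of the human rhinovirus 3C protease enzyme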
# T1 sequence (whole entry): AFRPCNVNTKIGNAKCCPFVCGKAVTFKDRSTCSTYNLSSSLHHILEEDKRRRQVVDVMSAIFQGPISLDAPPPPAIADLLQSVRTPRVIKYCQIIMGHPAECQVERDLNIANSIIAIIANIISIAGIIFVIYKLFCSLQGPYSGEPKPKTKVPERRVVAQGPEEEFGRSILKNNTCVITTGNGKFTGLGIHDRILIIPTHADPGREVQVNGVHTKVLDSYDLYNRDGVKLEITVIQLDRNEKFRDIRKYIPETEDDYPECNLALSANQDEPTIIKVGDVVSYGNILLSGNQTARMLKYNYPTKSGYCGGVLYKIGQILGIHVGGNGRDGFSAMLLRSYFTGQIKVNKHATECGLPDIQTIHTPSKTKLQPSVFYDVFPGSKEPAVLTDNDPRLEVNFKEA
# Enterovirus [14] = assay: In vitro antirhinoviral activity against human rhinovirus serotypes 9,14 and 25; assay type: functional, organism-based
# [15] = Compound was tested in vitro for loss of compound after 2 hours exposure to hepatocytes of human at 25 uM concentration; assay type: ADME, organism-based, Hepatocyte; settings: read-out: Metabolism
# [16] = Compound was tested in vitro for loss of compound after 30 min exposure to liver microsomes of monkey at 25 uM concentration; assay type: ADME, Microsome; settings: simiiformes, read-out: Metabolism; in short: as §2
# [17] = Compound was tested in vitro for loss of compound after 2 hours exposure to hepatocytes of monkey at 5 uM concentration; assay type: ADME, cell-based, Hepatocyte; settings: simiiformes, read-out: Metabolism
# [18] = Compound was tested in vitro for loss of compound after 2 hours exposure to hepatocytes of dog at 25 uM concentration; assay type: ADME, organism-based, Canis lupus familiaris, Hepatocyte; settings: read-out: Metabolism
# [19] = Compound was tested for plasma concentration in dogs 7 hours after oral administration (30 mg/kg); assay type: ADME, organism-based, Canis lupus familiaris; settings: dog; in short: as §1
# [20] = Compound was tested in vitro for loss of compound after 2 hours exposure to hepatocytes of monkey at 25 uM concentration; assay type: ADME, cell-based, Hepatocyte; settings: simiiformes, read-out: Metabolism
# Enterovirus [21] = assay: In vitro antirhinoviral activity mean against human rhinovirus serotypes 2, 3, 9, 14, 16 and 25
# Enterovirus [22] = assay: In vitro antirhinoviral activity against human rhinovirus serotypes 2, 3, 9, 14, 16 and 39 (mean)
SMILES,half-life [1],EC50 (Enterovirus [3]),"metabolised at 0.5 h, 25 µM [6]",solubility thermodynamic [9],Papp (Caco-2),"metabolised at 0.5 h, 25 µM [12]",K obs / 1 [13],other results
Cc1cc(C(=O)Nc2cccn([C@@H](Cc3ccc(F)c(F)c3)C(=O)N[C@H](/C=C/C(=O)OC(C)C)C[C@@H]3CCNC3=O)c2=O)no1,9.7 h,78 nM,57%,21 µg/mL,36 10e-6 cm s-1,56%,–,"concentration at 7 h [2]: 815 nM; metabolised at 4 h, 25 µM [4]: 92%; concentration at 7 h [5]: 959 nM; metabolised at 4 h, 25 µM [7]: 16%; concentration at 7 h [8]: 12 nM; Free (Canis familiaris): 19%; Free [10]: 9%; metabolised at 4 h, 25 µM [11]: 87%"
C#CC[C@@H](C(=O)N[C@H](/C=C/C(=O)OCC(C)(C)C)C[C@@H]1CCNC1=O)n1cccc(NC(=O)c2cc(C)on2)c1=O,–,276 nM,–,–,–,–,128000 M⁻¹ s⁻¹,–
C#CC[C@@H](C(=O)N[C@H](/C=C/C(=O)OC1CCCCCC1)C[C@@H]1CCNC1=O)n1cccc(NC(=O)c2cc(C)on2)c1=O,–,–,–,–,–,–,47000 M⁻¹ s⁻¹,EC50 (Enterovirus [14]): 812 nM
CC[C@@H](C(=O)N[C@H](/C=C/C(=O)OCC(C)(C)C)C[C@@H]1CCNC1=O)n1cccc(NC(=O)c2cc(C)on2)c1=O,–,310 nM,–,–,–,–,38200 M⁻¹ s⁻¹,–
CC[C@@H](C(=O)N[C@H](/C=C/C(=O)OC(C)(C)C)C[C@@H]1CCNC1=O)n1cccc(NC(=O)c2cc(C)on2)c1=O,–,405 nM,–,–,–,–,45100 M⁻¹ s⁻¹,–
C#CC[C@@H](C(=O)N[C@H](/C=C/C(=O)OC1CCCCC1)C[C@@H]1CCNC1=O)n1cccc(NC(=O)c2cc(C)on2)c1=O,–,–,–,–,–,–,34000 M⁻¹ s⁻¹,EC50 (Enterovirus [14]): 406 nM
CCOC(=O)/C=C/[C@H](C[C@@H]1CCNC1=O)NC(=O)[C@H](CC)n1cccc(NC(=O)c2cc(C)on2)c1=O,5.6 h,47 nM,37%,38 µg/mL,5 10e-6 cm s-1,61%,170000 M⁻¹ s⁻¹,"metabolised at 2 h, 25 µM [15]: 82%; concentration at 7 h [2]: 682 nM; metabolised at 0.5 h, 25 µM [16]: 61%; concentration at 7 h [5]: < 10 nM; metabolised at 2 h, 5 µM [17]: 76%; metabolised at 2 h, 25 µM [18]: 14%; concentration at 7 h [8]: 896 nM"
C#CC[C@@H](C(=O)N[C@H](/C=C/C(=O)OCC)C[C@@H]1CCNC1=O)n1cccc(NC(=O)c2cc(C)on2)c1=O [IMOCITRELVIR],6.6 h,58 nM,45%,377 µg/mL,6 10e-6 cm s-1,40%,223000 M⁻¹ s⁻¹,"metabolised at 2 h, 25 µM [15]: 85%; metabolised at 0.5 h, 25 µM [16]: 55%; concentration at 7 h [19]: 248 nM; metabolised at 2 h, 25 µM [18]: 12%; concentration at 7 h [8]: 57 nM; Free (Canis familiaris): 54%; Free [10]: 34%; metabolised at 2 h, 25 µM [20]: 79%"
Cc1cc(CCCOc2c(C)cc(-c3noc(C(F)(F)F)n3)cc2C)on1 [PLECONARIL],–,136 nM,–,–,–,–,–,–
CC[C@@H](C(=O)N[C@H](/C=C/C(=O)OC1CCC1)C[C@@H]1CCNC1=O)n1cccc(NC(=O)c2cc(C)on2)c1=O,9.2 h,76 nM,46%,192 µg/mL,10 10e-6 cm s-1,49%,170000 M⁻¹ s⁻¹,concentration at 7 h [19]: 222 nM; Free (Canis familiaris): 42%; Free [10]: 33%
CC[C@@H](C(=O)N[C@H](/C=C/C(=O)OC(C)C)C[C@@H]1CCNC1=O)n1cccc(NC(=O)c2cc(C)on2)c1=O,–,–,–,–,–,–,36000 M⁻¹ s⁻¹,EC50 (Enterovirus [14]): 322 nM
C#CC[C@@H](C(=O)N[C@H](/C=C/C(=O)OCc1ccccc1)C[C@@H]1CCNC1=O)n1cccc(NC(=O)c2cc(C)on2)c1=O,4.3 h,36 nM,67%,22 µg/mL,18 10e-6 cm s-1,52%,300000 M⁻¹ s⁻¹,"metabolised at 2 h, 25 µM [15]: 51%; concentration at 7 h [19]: 563 nM; metabolised at 2 h, 25 µM [18]: 61%; concentration at 7 h [8]: 3 nM; Free (Canis familiaris): 25%; Free [10]: 13%; metabolised at 2 h, 25 µM [20]: 69%"
CC[C@@H](C(=O)N[C@H](/C=C/C(=O)OC1CCCCC1)C[C@@H]1CCNC1=O)n1cccc(NC(=O)c2cc(C)on2)c1=O,–,–,–,–,–,–,23000 M⁻¹ s⁻¹,EC50 (Enterovirus [14]): 313 nM
C#CC[C@@H](C(=O)N[C@H](/C=C/C(=O)OC(C)(C)C)C[C@@H]1CCNC1=O)n1cccc(NC(=O)c2cc(C)on2)c1=O,–,361 nM,–,–,–,–,60500 M⁻¹ s⁻¹,–
CC[C@@H](C(=O)N[C@H](/C=C/C(=O)OCc1ccccc1)C[C@@H]1CCNC1=O)n1cccc(NC(=O)c2cc(C)on2)c1=O,2.5 h,64 nM,69%,41 µg/mL,11 10e-6 cm s-1,56%,210000 M⁻¹ s⁻¹,"metabolised at 2 h, 25 µM [15]: 27%; concentration at 7 h [19]: 156 nM; metabolised at 2 h, 25 µM [18]: 55%; Free (Canis familiaris): 20%; Free [10]: 8%"
C#CC[C@@H](C(=O)N[C@H](/C=C/C(=O)OC1CCCC1)C[C@@H]1CCNC1=O)n1cccc(NC(=O)c2cc(C)on2)c1=O,12.5 h,174 nM,76%,15 µg/mL,36 10e-6 cm s-1,59%,186000 M⁻¹ s⁻¹,concentration at 7 h [19]: 160 nM; Free (Canis familiaris): 20%; Free [10]: 7%
C#CC[C@@H](C(=O)N[C@H](/C=C(\C)C(=O)OCC)C[C@@H]1CCNC1=O)n1cccc(NC(=O)c2cc(C)on2)c1=O,–,1460 nM,–,–,–,–,12500 M⁻¹ s⁻¹,–
C#CC[C@@H](C(=O)N[C@H](/C=C/C(=O)OC(C)C)C[C@@H]1CCNC1=O)n1cccc(NC(=O)c2cc(C)on2)c1=O,–,–,–,–,–,–,100000 M⁻¹ s⁻¹,EC50 (Enterovirus [21]): 174 nM
CCOC(=O)c1ccc(OCCC2CCN(c3ccc(C)nn3)CC2)cc1 [PIRODAVIR],–,–,–,–,–,–,–,EC50 (Enterovirus [22]): 31 nM
CCOC(=O)/C=C/[C@H](C[C@@H]1CCNC1=O)NC(=O)[C@H](Cc1ccc(F)c(F)c1)n1cccc(NC(=O)c2cc(C)on2)c1=O,1.4 h,11 nM,57%,25 µg/mL,35 10e-6 cm s-1,81%,–,"metabolised at 2 h, 25 µM [15]: 94%"
C#CC[C@@H](C(=O)N[C@H](/C=C/C(=O)OC1CCC1)C[C@@H]1CCNC1=O)n1cccc(NC(=O)c2cc(C)on2)c1=O,3.3 h,90 nM,53%,25 µg/mL,14 10e-6 cm s-1,52%,207000 M⁻¹ s⁻¹,concentration at 7 h [19]: 73 nM
CC[C@@H](C(=O)N[C@H](/C=C/C(=O)OC1CCCCCC1)C[C@@H]1CCNC1=O)n1cccc(NC(=O)c2cc(C)on2)c1=O,–,–,–,–,–,–,15000 M⁻¹ s⁻¹,–
